The record followed here is ChEMBL document CHEMBL1128501, “Synthesis and biological evaluation of 14-alkoxymorphinans. 11. 3-Hydroxycyprodime and analogues: opioid antagonist profile in comparison to cyprodime” (J Med Chem, 1995).

In assay [1] the target is Kappa-type opioid receptor (Mus musculus) (UniProt P33534). Kind of assay: Binding affinity for kappa opioid receptor against agonist (U-69,593) in mouse vas deferens preparation. In a few lines:
(§1)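 Electrically stimulated isolated mouse vas deferens. Test compound was given as antagonist against agonist-induced responses: DAMGO for μ, DPDPE for δ, and CI977 or other κ agonists for κ. Ke = [antagonist]/(DR − 1), where DR is the ratio of equiactive agonist concentrations with and without antagonist.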

Assay [2] addresses Kappa-type opioid receptor (Cavia porcellus) (UniProt P41144). Put plainly: Binding affinity for kappa opioid receptor against agonist (CI977) in guinea pig ileum preparations. The format is tissue-based. In a few lines: (§2)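 Myenteric-plexus longitudinal muscle of guinea pig ileum. Test compound was given as antagonist against κ agonist responses. Ke = [antagonist]/(DR − 1), where DR is the ratio of equiactive agonist concentrations with and without antagonist, from separate determinations.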

In assay [3] the target is Kappa-type opioid receptor (Mus musculus) (UniProt P33534). Kind of assay: Binding affinity was evaluated by measuring the ability from displace CI977 radioligand binding to Opioid receptor kappa 1 in mouse vas deferens preparation. In a few lines:
as §1

Assay [4] addresses T1, Kappa-type opioid receptor (Cavia porcellus, UniProt P41144). Put plainly: Binding affinity was evaluated by measuring the ability to displace [3H]U-69593 radioligand binding from Opioid receptor kappa 1 in guinea pig brain membranes. Type of assay: cell membranes, Membrane. In outline:
(§3)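 Radioligand displacement in guinea pig brain homogenates in 50 mM Tris-HCl, pH 7.4, for 40 min at 25 °C. Radioligands were [3H]DAMGO for μ, [3H]U69593 for κ and [3H]DPDPE for δ sites. Result given as Ki.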

Assay [5] addresses Kappa-type opioid receptor (Mus musculus) (UniProt P33534). Kind of assay: Binding affinity for kappa opioid receptor against agonist (CI977) in mouse vas deferens preparation. In a few lines:
as §1

For assay [6], the target named is Kappa-type opioid receptor (Cavia porcellus) (UniProt P41144). Put plainly: Binding affinity for kappa opioid receptor against agonist (ethylketocyclazocine) in guinea pig ileum preparations. Type of assay: tissue-based. In a few lines:
as §2

The target of assay [7] is Kappa-type opioid receptor (Mus musculus) (UniProt P33534). Put plainly: Binding affinity for kappa opioid receptor against agonist (dynorphine) in mouse vas deferens. The format is tissue-based. In outline:
as §1

Assay [8] has as its target Delta-type opioid receptor (Mus musculus) (UniProt P32300). Put plainly: Binding affinity was evaluated by measuring the ability from displace DPDPE radioligand binding from delta opioid receptor in mouse vas deferens preparation. In outline: as §1
The target of assay [9] is Kappa-type opioid receptor (Cavia porcellus) (UniProt P41144). Kind of assay: Binding affinity for kappa opioid receptor against agonist (U-69,593) in guinea pig ileum preparations. Type of assay: tissue-based. In a few lines:
as §2

Assay [10] addresses T2, Mu-type opioid receptor (Cavia porcellus, UniProt P97266). Put plainly: Binding affinity was evaluated by measuring the ability to displace [3H]DAMGO radioligand binding from Opioid receptor mu 1 in guinea pig brain membranes. Type of assay: cell membranes, Membrane. In a few lines: as §3
Assay [11] addresses Mu-type opioid receptor (Mus musculus) (UniProt P42866). Put plainly: […] binding affinity was evaluated by measuring the ability from displace [3H]DAMGO radioligand binding to mu opioid receptor in mouse vas deferens preparation. In a few lines:
as §1

Assay [12] addresses Kappa-type opioid receptor (Cavia porcellus) (UniProt P41144). Put plainly: Binding affinity for kappa opioid receptor against agonist (trifluadom) in guinea pig ileum preparations. The format is tissue-based. In a few lines: as §2
Assay [13] concerns the target Kappa-type opioid receptor (Mus musculus) (UniProt P33534). Kind of assay: Binding affinity for kappa opioid receptor against agonist (ethylketocyclazocine) in mouse vas deferens. The format is tissue-based. In outline: as §1
Assay [14] has as its target Mu-type opioid receptor (Mus musculus) (UniProt P42866). Kind of assay: Binding affinity was evaluated by measuring the ability to displace [3H]-DAMGO radioligand binding from Opioid receptor mu 1 in mouse vas deferens preparation. In a few lines:
as §1

Assay [15] deals with Delta-type opioid receptor (Mus musculus) (UniProt P32300). Put plainly: Binding affinity was evaluated by measuring the ability to displace DPDPE radioligand binding from delta opioid receptor in mouse vas deferens preparation. In outline: as §1
Assay [16] deals with Kappa-type opioid receptor (Mus musculus) (UniProt P33534). Kind of assay: Binding affinity was evaluated by measuring the ability to displace CI977 radioligand binding from Opioid receptor kappa 1 in mouse vas deferens preparation. In outline:
as §1

Assay [17] addresses T1, Kappa-type opioid receptor. Put plainly: […] binding affinity was evaluated by measuring the ability to displace [3H]U-69593 radioligand binding from Opioid receptor kappa 1 in guinea pig brain membranes. On the set-up: species or system Membrane. In a few lines: as §3
In assay [18] the target is T2, Mu-type opioid receptor. Put plainly: […] binding affinity was evaluated by measuring the ability to displace [3H]DAMGO radioligand binding from Opioid receptor mu 1 in guinea pig brain membranes. Details: species or system Membrane. In a few lines: as §3

Mu-type opioid receptor (Mus musculus), sequence (P42866 whole entry): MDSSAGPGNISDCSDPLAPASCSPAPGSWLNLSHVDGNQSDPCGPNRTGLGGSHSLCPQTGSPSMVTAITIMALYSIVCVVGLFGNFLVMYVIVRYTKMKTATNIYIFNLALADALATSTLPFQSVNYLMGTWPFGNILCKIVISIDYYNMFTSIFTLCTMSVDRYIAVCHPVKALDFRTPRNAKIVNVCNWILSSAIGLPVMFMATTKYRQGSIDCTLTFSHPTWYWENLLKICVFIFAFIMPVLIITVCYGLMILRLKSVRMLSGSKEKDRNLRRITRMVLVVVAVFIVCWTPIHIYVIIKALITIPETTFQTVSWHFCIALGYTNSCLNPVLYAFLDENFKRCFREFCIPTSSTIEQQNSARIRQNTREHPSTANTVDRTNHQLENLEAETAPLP
Kappa-type opioid receptor (Cavia porcellus), sequence (P41144 whole entry): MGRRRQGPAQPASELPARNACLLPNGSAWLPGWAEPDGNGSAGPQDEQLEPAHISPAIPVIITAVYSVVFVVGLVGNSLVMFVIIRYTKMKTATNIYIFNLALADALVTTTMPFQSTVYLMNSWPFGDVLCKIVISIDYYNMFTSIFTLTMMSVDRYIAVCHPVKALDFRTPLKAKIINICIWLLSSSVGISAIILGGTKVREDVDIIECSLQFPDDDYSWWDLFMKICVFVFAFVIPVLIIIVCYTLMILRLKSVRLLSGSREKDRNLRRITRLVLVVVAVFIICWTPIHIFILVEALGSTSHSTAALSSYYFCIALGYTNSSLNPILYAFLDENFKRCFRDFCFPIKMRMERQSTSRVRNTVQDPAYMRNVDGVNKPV
T1 sequence (P41144 whole entry): as above
Delta-type opioid receptor (Mus musculus), sequence (P32300 whole entry): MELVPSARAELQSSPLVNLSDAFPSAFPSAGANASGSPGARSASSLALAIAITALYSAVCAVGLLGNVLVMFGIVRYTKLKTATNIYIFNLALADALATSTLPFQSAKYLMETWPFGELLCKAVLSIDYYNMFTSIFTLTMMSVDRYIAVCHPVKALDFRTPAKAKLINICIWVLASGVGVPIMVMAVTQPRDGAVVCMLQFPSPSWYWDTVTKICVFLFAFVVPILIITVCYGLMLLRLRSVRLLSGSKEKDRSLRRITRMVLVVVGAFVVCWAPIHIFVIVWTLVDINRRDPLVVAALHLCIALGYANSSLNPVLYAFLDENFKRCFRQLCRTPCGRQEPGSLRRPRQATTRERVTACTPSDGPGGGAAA
Kappa-type opioid receptor (Mus musculus), sequence (P33534 whole entry): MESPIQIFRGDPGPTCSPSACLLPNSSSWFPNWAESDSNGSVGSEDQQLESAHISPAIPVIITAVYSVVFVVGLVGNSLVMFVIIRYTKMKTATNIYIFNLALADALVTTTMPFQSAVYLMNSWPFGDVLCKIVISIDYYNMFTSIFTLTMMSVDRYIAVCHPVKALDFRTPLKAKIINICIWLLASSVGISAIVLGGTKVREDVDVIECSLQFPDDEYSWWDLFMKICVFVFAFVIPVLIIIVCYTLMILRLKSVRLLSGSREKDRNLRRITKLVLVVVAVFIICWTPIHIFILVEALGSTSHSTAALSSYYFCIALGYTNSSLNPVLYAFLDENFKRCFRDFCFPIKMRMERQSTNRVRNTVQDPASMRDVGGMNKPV
T2 sequence (P97266 whole entry): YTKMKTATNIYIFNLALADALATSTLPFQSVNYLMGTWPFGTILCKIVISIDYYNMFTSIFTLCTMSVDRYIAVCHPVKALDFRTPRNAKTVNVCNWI

A word on the Ki: it is the equilibrium dissociation constant of an inhibitor or competing ligand from its target. `COc1c(O)ccc2c1C13CCN(CC4CC4)C(C2)[C@]1(OC)CCC(=O)C3` (stereo not given in full): the Ke was 354 nM in assay [1]; 284 nM in assay [2]; 368 nM in assay [3]; 368 nM in assay [5]; 3.95 nM in [6]; 450 nM in assay [7]. Besides, the Ke in assay [8] came to 316 nM; in assay [9] it was 97.5 nM; in assay [11], 5.62 nM; in [12] it was 1010 nM; in assay [13], 910 nM. In addition, the inhibition constant Ki in [4] amounted to 4.18 nM; on Mu-type opioid receptor [10] it was 6.15 nM.
Take `CCO[C@@]12CCC(=O)CC13CCN(CC1CC1)C2Cc1ccc(O)c(OC)c13` (stereo not given in full): the Ke is 2.92 nM in assay [14], 106 nM in [15] and 233 nM in [16]. The Ki is 5.46 nM in [17] and 1.42 nM at Mu-type opioid receptor [10].
As for `COc1c(O)ccc2c1C13CCN(CC4CC4)C(C2)[C@]1(O)CCC(=O)C3` (stereo not given in full), the figures for the Ke in [14], in assay [15] and in [16] were 93.8 nM, 8920 nM and 243 nM, respectively. Further, the figures for the Ki (in assay [4]; at Mu-type opioid receptor [18]) were 23 nM and 54.4 nM, respectively.
Turning to `C=CCN1CCC23CC(=O)CC[C@@]2(OC)C1Cc1ccc(O)c(OC)c13` (stereo not given in full), the Ke in [14] turned out to be 4.6 nM; in [15], 2270 nM; in [16] it was 4.67 nM. Besides, the results for the Ki (in assay [17]; on Mu-type opioid receptor [10]) were 25.4 nM and 7.29 nM, respectively.
In the case of `CCCCOc1c(O)ccc2c1C13CCN(CC4CC4)C(C2)[C@]1(OC)CCC(=O)C3` (stereo not given in full), the Ke in assay [14] is 24.9 nM; in [15], more than 10000 nM; in [16] it was 174 nM. For the same compound, the values for the Ki (in [4]; at Mu-type opioid receptor [18]) were 13 nM and 10.9 nM, respectively.
As to `COc1cccc2c1[C@]13CCN(CC4CC4)[C@H](C2)[C@]1(OC)CCC(=O)C3` [CYPRODIME], the Ki in assay [17] turned out to be 105 nM; on Mu-type opioid receptor [10], 23.7 nM.
